In brackets after ≈: the same amount, converted by molar mass.
What was measured:
Assay type in all cases: functional
Staphylococcus aureus [1] = test: Antibacterial activity against constitutive macrolide, licosamide and streptogramin-resistant Staphylococcus aureus PK2 by broth microdilution technique
Summary of the method: (§1)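 MICs were determined by CLSI broth microdilution, with double dilutions of compound. Staphylococci were grown on Mueller–Hinton agar before testing. Results are given in µg/mL.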

Streptococcus pyogenes [2] = test: Antibacterial activity against erythromycin-sensitive Streptococcus pyogenes 3565 by broth microdilution technique
Summary of the method: (§2)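 Streptococcal MICs by CLSI broth microdilution with doubling dilutions, but with 5% horse serum in the medium in place of lysed blood. Before testing, strains were grown on Columbia agar with 5% sheep blood. Values reported in µg/mL.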

Streptococcus pneumoniae [3] = test: Antibacterial activity against efflux-mediated macrolide-resistant Streptococcus pneumoniae Ci137 by broth microdilution technique
Summary of the method: (§3)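 MICs were determined by CLSI broth microdilution, with double dilutions of compound. In the streptococcal medium, 5% horse serum replaced lysed blood. Streptococci were grown on Columbia agar with 5% sheep blood before testing. Results are given in µg/mL.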

Staphylococcus aureus [4] = test: Antibacterial activity against efflux-mediated macrolide-resistant Staphylococcus aureus PK1 by broth microdilution technique; summary of the method: as §1
Streptococcus pneumoniae [5] = test: Antibacterial activity against erythromycin-sensitive Streptococcus pneumoniae SP030 by broth microdilution technique; summary of the method: as §2
Streptococcus pyogenes [6] = test: Antibacterial activity against constitutive macrolide, licosamide and streptogramin-resistant Streptococcus pyogenes 166 GR-Micro by broth microdilution technique; summary of the method: as §3
Streptococcus pneumoniae [7] = test: Antibacterial activity against constitutive macrolide, licosamide and streptogramin-resistant Streptococcus pneumoniae 58 Spain by broth microdilution technique; summary of the method: as §3
Staphylococcus aureus [8] = test: Antibacterial activity against erythromycin-sensitive Staphylococcus aureus ATCC 13709 by broth microdilution technique
Summary of the method: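 MIC by broth microdilution per CLSI guidelines with doubling dilutions of compounds. Before testing, staphylococci were grown on Mueller–Hinton agar. Values reported in µg/mL.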

Haemophilus influenzae = test: Antibacterial activity against Haemophilus influenzae ATCC 49247 by broth microdilution technique
Summary of the method: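 MIC by broth microdilution per CLSI guidelines with doubling dilutions of compounds. Before testing, organisms were grown on Mueller-Hinton chocolate agar. Values reported in µg/mL.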

Moraxella catarrhalis = test: Antibacterial activity against Moraxella catarrhalis ATCC 23246 by broth microdilution technique
Summary of the method: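 MIC by broth microdilution per CLSI guidelines with doubling dilutions of compounds. Before testing, organisms were grown on Columbia agar with 5% sheep blood. Values reported in µg/mL.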

Staphylococcus aureus [9] = test: Antibacterial activity against inducible macrolide, licosamide and streptogramin-resistant Staphylococcus aureus 90256/97 by broth microdilution technique; summary of the method: as §1
Streptococcus pyogenes [10] = test: Antibacterial activity against inducible macrolide, licosamide and streptogramin-resistant Streptococcus pyogenes Finland 11 by broth microdilution technique; summary of the method: as §3
Streptococcus pyogenes [11] = test: Antibacterial activity against efflux-mediated macrolide-resistant Streptococcus pyogenes 3 Finland by broth microdilution technique; summary of the method: as §3
Streptococcus pneumoniae [12] = test: Antibacterial activity against inducible macrolide-resistant, constitutive licosamide and streptogramin-resistant Streptococcus pneumoniae 134 GR-Micro by broth microdilution technique; summary of the method: as §3

Row | Compound | MIC (Staphylococcus aureus [1]) [µg/mL] | MIC (Streptococcus pyogenes [2]) [µg/mL] | MIC (Streptococcus pneumoniae [3]) [µg/mL] | MIC (Staphylococcus aureus [4]) [µg/mL] | MIC (Streptococcus pneumoniae [5]) [µg/mL] | MIC (Streptococcus pyogenes [6]) [µg/mL] | MIC (Streptococcus pneumoniae [7]) [µg/mL] | MIC (Staphylococcus aureus [8]) [µg/mL] | MIC (Haemophilus influenzae) [µg/mL] | MIC (Moraxella catarrhalis) [µg/mL] | MIC (Staphylococcus aureus [9]) [µg/mL] | MIC (Streptococcus pyogenes [10]) [µg/mL] | MIC (Streptococcus pyogenes [11]) [µg/mL] | MIC (Streptococcus pneumoniae [12]) [µg/mL]
1 | CCOC(=O)c1cn(CC)c2ccc(C#CCN3CCN(C(=O)OC(C)(C)C)CC3)cc2c1=O | > 64 | > 64 | > 64 | > 64 | > 64 | > 64 | > 64 | > 64 | > 64 | > 64 | > 64 | > 64 | > 64 | > 64
2 | CCOC(=O)c1cn(CC)c2ccc(C#CCN3CCNCC3)cc2c1=O | > 64 | > 64 | > 64 | > 64 | > 64 | > 64 | > 64 | > 64 | > 64 | > 64 | > 64 | > 64 | > 64 | > 64
3 | CCOC(=O)c1cn(C2CC2)c2ccc(C#CCN3CCN(C(=O)OC(C)(C)C)CC3)cc2c1=O | > 64 | > 64 | > 64 | > 64 | > 64 | > 64 | > 64 | > 64 | > 64 | > 64 | > 64 | > 64 | > 64 | > 64
4 | CCOC(=O)c1cn(C2CC2)c2ccc(C#CCN3CCNCC3)cc2c1=O | > 64 | > 64 | > 64 | > 64 | > 64 | > 64 | > 64 | > 64 | > 64 | > 64 | > 64 | > 64 | > 64 | > 64
5 | CCOC(=O)c1cn(CC)c2ccc(/C=C/CN3CCN(C(=O)OC(C)(C)C)CC3)cc2c1=O | > 64 | > 64 | > 64 | > 64 | 64 (≈ 136 µM) | > 64 | > 64 | > 64 | > 64 | > 64 | > 64 | > 64 | > 64 | > 64
6 | CCOC(=O)c1cn(CC)c2ccc(/C=C/CN3CCNCC3)cc2c1=O | > 64 | > 64 | > 64 | > 64 | 64 (≈ 173 µM) | > 64 | > 64 | > 64 | > 64 | > 64 | > 64 | > 64 | > 64 | > 64
7 | CCOC(=O)c1cn(CC)c2ccc(C#CCN3CCN(CCC(=O)O[C@H]4[C@H](C)O[C@@H](O[C@H]5[C@H](C)[C@@H](O[C@@H]6O[C@H](C)C[C@H](N(C)C)[C@H]6O)[C@](C)(OC)C[C@@H](C)C(=O)[C@H](C)[C@@H](O)[C@](C)(O)[C@@H](CC)OC(=O)[C@@H]5C)C[C@@]4(C)OC)CC3)cc2c1=O | > 64 | ≤ 0.125 | ≤ 0.125 | 32 (≈ 27.4 µM) | ≤ 0.125 | 8 (≈ 6.84 µM) | ≤ 0.125 | 0.25 (≈ 0.214 µM) | 4 (≈ 3.42 µM) | 1 (≈ 0.855 µM) | > 64 | ≤ 0.125 |  | 1 (≈ 0.855 µM)
8 | CCOC(=O)c1cn(C2CC2)c2ccc(C#CCN3CCN(CCC(=O)O[C@H]4[C@H](C)O[C@@H](O[C@H]5[C@H](C)[C@@H](O[C@@H]6O[C@H](C)C[C@H](N(C)C)[C@H]6O)[C@](C)(OC)C[C@@H](C)C(=O)[C@H](C)[C@@H](O)[C@](C)(O)[C@@H](CC)OC(=O)[C@@H]5C)C[C@@]4(C)OC)CC3)cc2c1=O | > 64 | ≤ 0.125 | ≤ 0.125 | > 64 | ≤ 0.125 | 16 (≈ 13.5 µM) | 4 (≈ 3.39 µM) | 4 (≈ 3.39 µM) | > 64 | 4 (≈ 3.39 µM) | > 64 | 0.5 (≈ 0.423 µM) | ≤ 0.125 | 4 (≈ 3.39 µM)
9 | CCOC(=O)c1cn(CC)c2ccc(CCCN3CCN(CCC(=O)O[C@H]4[C@H](C)O[C@@H](O[C@H]5[C@H](C)[C@@H](O[C@@H]6O[C@H](C)C[C@H](N(C)C)[C@H]6O)[C@](C)(OC)C[C@@H](C)C(=O)[C@H](C)[C@@H](O)[C@](C)(O)[C@@H](CC)OC(=O)[C@@H]5C)C[C@@]4(C)OC)CC3)cc2c1=O | > 64 | ≤ 0.125 | ≤ 0.125 | > 64 | ≤ 0.125 | 16 (≈ 13.6 µM) | 8 (≈ 6.82 µM) | 4 (≈ 3.41 µM) | > 64 | 4 (≈ 3.41 µM) | > 64 | 0.25 (≈ 0.213 µM) | ≤ 0.125 | 16 (≈ 13.6 µM)
10 | CCOC(=O)c1cn(C2CC2)c2ccc(CCCN3CCN(CCC(=O)O[C@H]4[C@H](C)O[C@@H](O[C@H]5[C@H](C)[C@@H](O[C@@H]6O[C@H](C)C[C@H](N(C)C)[C@H]6O)[C@](C)(OC)C[C@@H](C)C(=O)[C@H](C)[C@@H](O)[C@](C)(O)[C@@H](CC)OC(=O)[C@@H]5C)C[C@@]4(C)OC)CC3)cc2c1=O | > 64 | ≤ 0.125 | ≤ 0.125 | > 64 | ≤ 0.125 | 16 (≈ 13.5 µM) | 4 (≈ 3.37 µM) | 4 (≈ 3.37 µM) | > 64 | 4 (≈ 3.37 µM) | > 64 | 0.5 (≈ 0.422 µM) | ≤ 0.125 | 16 (≈ 13.5 µM)
11 | CCOC(=O)c1cn(CC)c2ccc(C#CCN3CCN(CCC(=O)O[C@H]4[C@H](C)O[C@@H](O[C@H]5[C@H](C)[C@@H](O[C@@H]6O[C@H](C)C[C@H](N(C)C)[C@H]6O)[C@](C)(O)C[C@@H](C)CN(C)[C@H](C)[C@@H](O)[C@](C)(O)[C@@H](CC)OC(=O)[C@@H]5C)C[C@@]4(C)OC)CC3)cc2c1=O | > 64 | ≤ 0.125 | ≤ 0.125 | 16 (≈ 13.7 µM) | ≤ 0.125 | 32 (≈ 27.3 µM) | ≤ 0.125 | 1 (≈ 0.854 µM) | 4 (≈ 3.42 µM) | 1 (≈ 0.854 µM) | > 64 | ≤ 0.125 | ≤ 0.125 | ≤ 0.125
12 | CCOC(=O)c1cn(CC)c2ccc(CCCN3CCN(CCC(=O)O[C@H]4[C@H](C)O[C@@H](O[C@H]5[C@H](C)[C@@H](O[C@@H]6O[C@H](C)C[C@H](N(C)C)[C@H]6O)[C@](C)(O)C[C@@H](C)CN(C)[C@H](C)[C@@H](O)[C@](C)(O)[C@@H](CC)OC(=O)[C@@H]5C)C[C@@]4(C)OC)CC3)cc2c1=O | > 64 | ≤ 0.125 | ≤ 0.125 | 64 (≈ 54.5 µM) | ≤ 0.125 | 32 (≈ 27.2 µM) | ≤ 0.125 | 1 (≈ 0.851 µM) | 2 (≈ 1.7 µM) | 0.25 (≈ 0.213 µM) | > 64 | ≤ 0.125 | 0.5 (≈ 0.426 µM) | ≤ 0.125
13 | CCOC(=O)c1cn(C2CC2)c2ccc(CCCN3CCN(CCC(=O)O[C@H]4[C@H](C)O[C@@H](O[C@H]5[C@H](C)[C@@H](O[C@@H]6O[C@H](C)C[C@H](N(C)C)[C@H]6O)[C@](C)(O)C[C@@H](C)CN(C)[C@H](C)[C@@H](OC)[C@](C)(O)[C@@H](CC)OC(=O)[C@@H]5C)C[C@@]4(C)OC)CC3)cc2c1=O | > 64 | ≤ 0.125 | ≤ 0.125 | > 64 | ≤ 0.125 | 32 (≈ 26.7 µM) | 32 (≈ 26.7 µM) | 4 (≈ 3.33 µM) | 16 (≈ 13.3 µM) |  | > 64 | 0.25 (≈ 0.208 µM) | 1 (≈ 0.833 µM) | > 64
14 | CC[C@H]1OC(=O)[C@H](C)[C@@H](O[C@H]2C[C@@](C)(OC)[C@@H](OC(=O)CCN3CCN(CCCc4ccc5c(c4)c(=O)c(C(=O)O)cn5CC)CC3)[C@H](C)O2)[C@H](C)[C@@H](O[C@@H]2O[C@H](C)C[C@H](N(C)C)[C@H]2O)[C@](C)(O)C[C@@H](C)CN(C)[C@H](C)[C@@H](OC)[C@]1(C)O | > 64 | ≤ 0.125 | ≤ 0.125 | 0.25 (≈ 0.215 µM) | ≤ 0.125 | 32 (≈ 27.6 µM) | ≤ 0.125 | ≤ 0.125 | 1 (≈ 0.862 µM) | 0.5 (≈ 0.431 µM) | 4 (≈ 3.45 µM) | ≤ 0.125 | ≤ 0.125 | 16 (≈ 13.8 µM)
15 | CC[C@H]1OC(=O)[C@H](C)[C@@H](O[C@H]2C[C@@](C)(OC)[C@@H](OCCCN3CCN(CCCc4ccc5c(c4)c(=O)c(C(=O)O)cn5CC)CC3)[C@H](C)O2)[C@H](C)[C@@H](O[C@@H]2O[C@H](C)C[C@H](N(C)C)[C@H]2O)[C@](C)(O)C[C@@H](C)CN(C)[C@H](C)[C@@H](O)[C@]1(C)O | > 64 | 0.5 (≈ 0.442 µM) | 0.25 (≈ 0.221 µM) | 32 (≈ 28.3 µM) | ≤ 0.125 | > 64 | 8 (≈ 7.06 µM) | 8 (≈ 7.06 µM) | 32 (≈ 28.3 µM) |  | > 64 | 4 (≈ 3.53 µM) | 8 (≈ 7.06 µM) | 32 (≈ 28.3 µM)
